Key:
[1] = test system: moderate or severe atopic dermatitis; assay: Phase 2a study ATI-1777-AD-201: efficacy; assay type: in vivo, human
In short: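 Randomized 1:1, double-blind, vehicle-controlled, 14 US sites; stratified by severity. Adults 18–65 with moderate/severe AD (IGA 3–4, 3–20% BSA). Up to 8 ml 2.0% w/w solution or vehicle applied twice daily for 28 days, 2-week follow-up. mEASI, IGA, BSA assessed days 8, 15, 28; PP-NRS tracked. MMRM, 1-sided tests, full analysis set (23 vs 25).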

FLT4 (VEGFR3) = FLT4 (VEGFR3) (Homo sapiens, UniProt P35916); assay: IC50 for kinases of potential cross-over; assay type: biochemical
[2] = Metabolic stability in liver microsomes; assay type: in vitro ADME; conditions: mouse
CYP2C8 = CYP2C8 (Homo sapiens, UniProt P10632); assay: Cytochrome P450 phenotyping; assay type: in vitro ADME; conditions: recombinant human CYP2C8; with NADPH; 60 minutes; n = 1
In short: (§1)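 Recombinant human CYPs prepared at CYP1A2 200 nM, CYP2B6/2C8 250 nM, CYP2C9 100 nM, CYP2D6 50 nM. Test compound added as 2 μM DMSO dosing solution on ice. Plate prewarmed, then 8 mM NADPH solution or blank buffer added. Incubation 60 min (1A2, 2B6, 2C8) or 30 min (2C9, 2D6). Stopped with acetonitrile plus internal standard; supernatant by LC-MS/MS; n = 1.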

Jak2/TYK2 = assay: Inhibition of IL-12-induced STAT phosphorylation in PBMCs; assay type: cell-based, human
In short: (§2)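 Ficoll-isolated human PBMCs, cryopreserved, thawed into RPMI/10% heat-inactivated FBS assay medium, 200,000 cells/well. Serially diluted test compound (final 20 μM to 2 × 10−6 μM) or 0.1% DMSO vehicle preincubated 1 h at 37 °C. Cytokine then added for 5–10 min, followed by 30 min shaking at 4 °C and lysis. Phospho-STAT5/STAT4 by MSD immunoassay, phospho-STAT1 by ELISA. IC50 reported as mean ± SD.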

CYP2C19 = CYP2C19 (Homo sapiens, UniProt P33261); assay: Cytochrome P450 phenotyping; assay type: in vitro ADME; conditions: recombinant human CYP2C19; with NADPH; 60 minutes; n = 1
Jak2/2 = assay: Inhibition of GM-CSF-induced STAT phosphorylation in PBMCs; assay type: cell-based, human
In short: as §2

Jak2 = Jak2 (Homo sapiens, UniProt O60674); assay: Inhibition of catalytic domain activity, Jak2; assay type: biochemical
In short: (§3)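 Z′-LYTE biochemical kinase assay run by the vendor per manufacturer's protocol. Each kinase plate carried 0%/100% phosphorylation and 0%/100% inhibition controls. Development-reaction and compound-fluorescence interference controls at each compound concentration. n = 1 per kinase.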

LRRK2 = LRRK2 (Homo sapiens, UniProt Q5S007); assay: IC50 for kinases of potential cross-over; assay type: biochemical
[3] = Metabolic stability in liver microsomes; assay type: in vitro ADME; conditions: monkey
In short: (§4)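 Test compound from 1 mM DMSO solution preincubated 5 min with dog, human, monkey, rat or minipig liver microsomes. NADPH (10 mM) then added. Reactions stopped at 0, 5, 15 and 30 min with 0.05% formic acid in acetonitrile containing loperamide internal standard. Supernatants analysed by LC-MS/MS; n = 1 per microsome species.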

[4] = Metabolic stability in liver microsomes; assay type: in vitro ADME; conditions: rat
In short: as §4

TYK2 = TYK2 (Homo sapiens, UniProt P29597); assay: Inhibition of catalytic domain activity, TYK2; assay type: biochemical
In short: as §3

minipig = assay: 7-day minipig study: dermal tolerability; assay type: in vivo; conditions: 2% solution applied to the skin for 7 consecutive days
In short: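 Each minipig (1 male, 1 female) received topical test compound and matching placebo formulations once daily on designated skin areas. Animals were checked daily for clinical signs. Application sites were scored for dermal irritation by a modified Draize procedure.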

CYP1A2 = CYP1A2 (Homo sapiens, UniProt P05177); assay: Cytochrome P450 phenotyping; assay type: in vitro ADME; conditions: recombinant human CYP1A2; with NADPH; 60 minutes; n = 1
In short: as §1

MARK1 = MARK1 (Homo sapiens, UniProt Q9P0L2); assay: IC50 for kinases of potential cross-over; assay type: biochemical
CYP3A4 = CYP3A4 (Homo sapiens, UniProt P08684); assay: Cytochrome P450 phenotyping; assay type: in vitro ADME; conditions: recombinant human CYP3A4; with NADPH; 30 minutes; n = 1
In short: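 Recombinant human CYP3A4 was prepared at 100 nM, and a 2 μM dosing solution of test compound in DMSO was added on ice. After prewarming, 8 mM NADPH solution or blank buffer was added for 30 minutes. Acetonitrile with internal standard stopped the reaction. The plate was shaken and centrifuged, and the supernatant was analysed by LC-MS/MS; n = 1.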

[5] = day 28, 2% topical solution twice daily, n = 23
[6] = Homo sapiens, PBMC, read-out: IC50 Mean ± SD

Chain of CYP3A4 (P08684 whole entry): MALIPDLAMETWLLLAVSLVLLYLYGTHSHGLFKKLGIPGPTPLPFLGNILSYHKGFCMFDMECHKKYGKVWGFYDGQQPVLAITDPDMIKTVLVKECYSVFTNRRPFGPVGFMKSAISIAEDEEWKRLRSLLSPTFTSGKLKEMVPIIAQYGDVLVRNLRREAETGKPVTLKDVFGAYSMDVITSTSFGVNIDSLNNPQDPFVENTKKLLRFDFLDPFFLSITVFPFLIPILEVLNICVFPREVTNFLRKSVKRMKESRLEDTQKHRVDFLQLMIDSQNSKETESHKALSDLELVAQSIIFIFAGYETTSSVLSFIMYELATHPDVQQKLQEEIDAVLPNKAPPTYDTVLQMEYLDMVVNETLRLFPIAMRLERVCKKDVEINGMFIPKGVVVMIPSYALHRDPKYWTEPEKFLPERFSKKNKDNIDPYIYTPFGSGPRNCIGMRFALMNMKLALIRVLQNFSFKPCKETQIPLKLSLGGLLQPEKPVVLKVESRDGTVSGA
Chain of LRRK2 (Q5S007 whole entry): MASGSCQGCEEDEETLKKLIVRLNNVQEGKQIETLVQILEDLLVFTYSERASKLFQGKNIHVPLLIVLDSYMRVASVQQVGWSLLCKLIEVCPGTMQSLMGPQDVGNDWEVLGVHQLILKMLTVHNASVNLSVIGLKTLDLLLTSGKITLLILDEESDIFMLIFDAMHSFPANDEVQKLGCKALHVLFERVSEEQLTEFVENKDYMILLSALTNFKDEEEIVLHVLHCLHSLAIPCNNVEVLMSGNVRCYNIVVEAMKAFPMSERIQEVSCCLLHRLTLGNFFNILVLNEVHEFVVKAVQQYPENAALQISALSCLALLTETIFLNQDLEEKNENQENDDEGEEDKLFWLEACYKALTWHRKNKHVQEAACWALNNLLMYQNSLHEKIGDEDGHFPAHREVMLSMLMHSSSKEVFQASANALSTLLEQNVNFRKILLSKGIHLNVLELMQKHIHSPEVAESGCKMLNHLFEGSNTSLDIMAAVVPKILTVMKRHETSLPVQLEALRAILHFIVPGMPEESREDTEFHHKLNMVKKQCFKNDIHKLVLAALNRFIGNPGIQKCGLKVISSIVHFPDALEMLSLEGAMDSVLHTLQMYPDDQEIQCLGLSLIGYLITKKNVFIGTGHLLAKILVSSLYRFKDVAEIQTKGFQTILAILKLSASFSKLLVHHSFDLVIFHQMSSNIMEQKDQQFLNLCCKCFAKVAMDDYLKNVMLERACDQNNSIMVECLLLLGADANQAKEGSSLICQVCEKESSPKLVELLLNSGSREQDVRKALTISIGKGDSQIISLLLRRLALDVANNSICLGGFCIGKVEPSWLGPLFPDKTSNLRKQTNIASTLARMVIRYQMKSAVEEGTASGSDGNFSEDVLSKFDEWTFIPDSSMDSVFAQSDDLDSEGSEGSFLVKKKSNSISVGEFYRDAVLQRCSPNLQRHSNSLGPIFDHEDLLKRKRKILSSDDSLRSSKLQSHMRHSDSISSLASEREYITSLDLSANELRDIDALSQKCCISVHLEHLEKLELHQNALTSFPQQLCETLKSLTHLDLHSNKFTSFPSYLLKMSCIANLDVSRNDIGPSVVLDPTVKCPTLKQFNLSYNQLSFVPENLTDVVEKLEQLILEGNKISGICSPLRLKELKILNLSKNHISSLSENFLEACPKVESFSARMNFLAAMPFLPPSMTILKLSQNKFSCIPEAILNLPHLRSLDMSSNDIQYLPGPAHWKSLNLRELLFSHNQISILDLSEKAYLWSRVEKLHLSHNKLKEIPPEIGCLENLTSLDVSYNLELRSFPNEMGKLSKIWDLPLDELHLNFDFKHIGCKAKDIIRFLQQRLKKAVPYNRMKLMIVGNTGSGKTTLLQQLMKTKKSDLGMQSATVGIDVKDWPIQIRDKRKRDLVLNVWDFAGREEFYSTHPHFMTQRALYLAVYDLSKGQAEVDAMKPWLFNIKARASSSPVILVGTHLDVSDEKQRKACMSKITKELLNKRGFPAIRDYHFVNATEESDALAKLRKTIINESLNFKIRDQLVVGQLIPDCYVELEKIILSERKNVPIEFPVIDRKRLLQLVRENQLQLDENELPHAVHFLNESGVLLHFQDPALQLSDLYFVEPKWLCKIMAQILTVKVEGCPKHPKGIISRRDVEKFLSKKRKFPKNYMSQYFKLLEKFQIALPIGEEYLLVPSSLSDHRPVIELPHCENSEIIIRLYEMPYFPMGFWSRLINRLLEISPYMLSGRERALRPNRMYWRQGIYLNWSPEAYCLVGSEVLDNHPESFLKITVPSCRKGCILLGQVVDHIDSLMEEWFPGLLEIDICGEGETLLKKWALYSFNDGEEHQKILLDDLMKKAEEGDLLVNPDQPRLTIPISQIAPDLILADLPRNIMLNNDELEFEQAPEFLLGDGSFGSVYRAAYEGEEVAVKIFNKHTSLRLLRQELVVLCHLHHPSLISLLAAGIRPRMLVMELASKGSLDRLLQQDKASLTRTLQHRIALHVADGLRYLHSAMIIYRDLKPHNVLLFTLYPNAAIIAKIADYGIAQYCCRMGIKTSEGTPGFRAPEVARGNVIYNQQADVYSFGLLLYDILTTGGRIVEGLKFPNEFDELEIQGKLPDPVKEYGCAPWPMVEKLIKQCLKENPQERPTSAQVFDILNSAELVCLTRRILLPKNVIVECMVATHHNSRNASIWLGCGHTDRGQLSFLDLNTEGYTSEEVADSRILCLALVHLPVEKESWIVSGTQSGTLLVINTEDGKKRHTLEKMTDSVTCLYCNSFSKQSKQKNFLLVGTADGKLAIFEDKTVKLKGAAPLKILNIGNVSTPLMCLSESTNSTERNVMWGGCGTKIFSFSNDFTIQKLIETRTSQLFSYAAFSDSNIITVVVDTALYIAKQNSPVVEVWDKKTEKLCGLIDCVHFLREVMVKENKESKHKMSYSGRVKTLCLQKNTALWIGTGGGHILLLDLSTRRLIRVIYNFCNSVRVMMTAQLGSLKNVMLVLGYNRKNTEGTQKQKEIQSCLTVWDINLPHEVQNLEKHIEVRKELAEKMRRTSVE
Chain of MARK1 (Q9P0L2 whole entry): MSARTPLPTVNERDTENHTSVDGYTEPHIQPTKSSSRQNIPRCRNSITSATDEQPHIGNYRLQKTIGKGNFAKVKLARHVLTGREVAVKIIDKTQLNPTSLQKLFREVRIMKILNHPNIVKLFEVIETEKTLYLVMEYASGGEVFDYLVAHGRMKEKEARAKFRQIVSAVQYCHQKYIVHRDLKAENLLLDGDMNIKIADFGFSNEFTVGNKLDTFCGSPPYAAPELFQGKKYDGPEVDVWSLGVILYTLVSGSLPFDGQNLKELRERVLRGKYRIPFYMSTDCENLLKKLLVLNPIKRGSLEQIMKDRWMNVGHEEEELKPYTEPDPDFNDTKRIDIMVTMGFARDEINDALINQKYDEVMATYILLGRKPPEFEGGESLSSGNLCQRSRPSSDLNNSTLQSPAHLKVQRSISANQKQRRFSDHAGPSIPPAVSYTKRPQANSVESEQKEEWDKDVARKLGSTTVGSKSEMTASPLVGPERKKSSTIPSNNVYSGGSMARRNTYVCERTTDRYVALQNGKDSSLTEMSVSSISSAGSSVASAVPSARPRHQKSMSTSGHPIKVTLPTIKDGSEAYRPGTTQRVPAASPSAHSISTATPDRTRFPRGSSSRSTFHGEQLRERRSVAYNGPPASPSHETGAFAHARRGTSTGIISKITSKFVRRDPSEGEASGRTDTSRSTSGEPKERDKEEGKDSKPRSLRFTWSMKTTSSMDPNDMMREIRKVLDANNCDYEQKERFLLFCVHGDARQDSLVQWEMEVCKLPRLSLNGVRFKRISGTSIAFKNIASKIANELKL
Chain of Jak2 (O60674 849-1124 limits assumed): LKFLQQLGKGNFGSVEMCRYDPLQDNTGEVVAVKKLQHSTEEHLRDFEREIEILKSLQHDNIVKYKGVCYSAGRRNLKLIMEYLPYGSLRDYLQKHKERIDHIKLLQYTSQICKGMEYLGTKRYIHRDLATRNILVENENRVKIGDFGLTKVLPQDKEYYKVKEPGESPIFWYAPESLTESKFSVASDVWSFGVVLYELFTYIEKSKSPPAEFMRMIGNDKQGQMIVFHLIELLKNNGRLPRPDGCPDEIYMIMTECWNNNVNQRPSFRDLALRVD
Chain of CYP2C8 (P10632 whole entry): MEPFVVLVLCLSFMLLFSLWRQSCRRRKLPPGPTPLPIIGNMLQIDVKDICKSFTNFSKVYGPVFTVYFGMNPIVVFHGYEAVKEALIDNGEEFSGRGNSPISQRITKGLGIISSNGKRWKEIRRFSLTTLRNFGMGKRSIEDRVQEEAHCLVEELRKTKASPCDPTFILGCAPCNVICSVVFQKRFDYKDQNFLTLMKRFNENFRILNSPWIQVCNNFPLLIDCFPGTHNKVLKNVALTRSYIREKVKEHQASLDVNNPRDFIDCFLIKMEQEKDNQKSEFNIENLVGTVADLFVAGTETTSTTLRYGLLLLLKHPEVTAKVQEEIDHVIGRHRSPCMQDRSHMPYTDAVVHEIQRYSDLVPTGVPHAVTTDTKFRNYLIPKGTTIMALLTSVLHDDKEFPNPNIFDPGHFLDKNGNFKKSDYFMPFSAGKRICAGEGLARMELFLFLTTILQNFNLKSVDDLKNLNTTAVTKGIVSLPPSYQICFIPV
Chain of CYP2C19 (P33261 whole entry): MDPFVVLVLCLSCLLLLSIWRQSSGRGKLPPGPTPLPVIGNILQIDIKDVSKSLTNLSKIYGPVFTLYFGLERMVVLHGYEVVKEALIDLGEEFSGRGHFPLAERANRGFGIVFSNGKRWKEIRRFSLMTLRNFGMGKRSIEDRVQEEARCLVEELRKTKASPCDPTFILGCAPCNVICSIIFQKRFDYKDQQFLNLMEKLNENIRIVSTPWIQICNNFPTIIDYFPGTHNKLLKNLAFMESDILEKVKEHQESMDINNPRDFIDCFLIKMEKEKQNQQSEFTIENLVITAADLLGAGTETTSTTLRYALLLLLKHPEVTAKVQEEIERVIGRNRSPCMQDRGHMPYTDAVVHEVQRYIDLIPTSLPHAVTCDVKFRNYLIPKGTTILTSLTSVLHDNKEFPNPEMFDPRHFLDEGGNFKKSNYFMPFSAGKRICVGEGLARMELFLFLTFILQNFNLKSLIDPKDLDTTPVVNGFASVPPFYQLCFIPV

CCOC(=O)c1cnc2[nH]ccc2c1N[C@@H]1CCCN(C(=O)CC#N)C1 [ATI-1777, ethyl (R)-4-((1-(2-cyanoacetyl)piperidin-3-yl)amino)-1H-pyrrolo[2,3-b]pyridine-5-carboxylate]
least squared means change from baseline of PP-NRS score ([1]; SE = 0.548, P = .060 vs vehicle): −2.92 | BSA affected by AD, change from baseline ([1]; day 8): −1.55% | BSA affected by AD, change from baseline ([1]; day 15): −3.33% | participants achieving a 50% reduction in mEASI [1, 5]: 91.3% | participants achieving a 75% reduction in mEASI [1, 5]: 65.2% | BSA affected by AD, change from baseline ([1]; day 28, P < .001 vs vehicle): −5.59% | percentage reduction from baseline in mEASI score ([1]; day 28, mixed model for repeated measures without imputation, SE = 5.943): 78.46% | participants achieving an IGA score of 0 or 1 with ≥2 point improvement ([1]; end of treatment period (day 28), P = .131 vs vehicle, n = 23): 39.1% | IC50 (FLT4 (VEGFR3)): 113 nM | Fold Selectivity (FLT4 (VEGFR3); FLT4 (VEGFR3) vs Jak1 (= 1)): 75 fold | CLint scaled [2]: 3280 mL/min/kg | half-life [2]: 1.66 min | Percentage Remaining (CYP2C8): 41.2% | IC50 (Jak2/TYK2; [6]): 898 ± 178 nM | Fold Jak1/3 (Jak2/TYK2; IL-12, Jak2/TYK2 vs Jak1/3): 47.3 fold | Percentage Remaining (CYP2C19): 75.5% | Fold Jak1/3 (Jak2/2; GM-CSF, Jak2/2 vs Jak1/3): 41.8 fold | IC50 (Jak2/2; [6]): 794 ± 121 nM | IC50 (Jak2): 7.1 nM | IC50 (LRRK2): 48 nM | Fold Selectivity (LRRK2; LRRK2 vs Jak1 (= 1)): 32 fold | CLint scaled [3]: 939 mL/min/kg | microsomal CLint [3]: 264 µL/min/mg | half-life ([3]; T1/2, Study 1, n = 1): 2.16 min | half-life ([3]; T1/2, Study 2, n = 1): 5 min | CLint scaled [4]: 370 mL/min/kg | microsomal CLint [4]: 52 µL/min/mg | half-life ([4]; T1/2, Study 1, n = 1): 6.7 min | half-life ([4]; T1/2, Study 2, n = 1): 27 min | IC50 (TYK2): 19 nM | clinical observations and clinical pathology parameters (minipig): no adverse clinical observations or changes in clinical pathology parameters | Percentage Remaining (CYP1A2): 55.7% | IC50 (MARK1): 1250 nM | Fold Selectivity (MARK1; MARK1 vs Jak1 (= 1)): 833 fold | Percentage Remaining (CYP3A4): 0.56%
